Measurements reported in publication PMC3398245 (Analytical Biochemistry, 2012).

Tests used:
GST-RIP1 kinase domain [1] = target: T1, GST-RIP1 kinase domain (Homo sapiens, UniProt Q13546); assay: FP competition assay with fluorescein-Nec-1; type: binding; conditions: competition with 50 nM 20, 2.6 µM GST-RIP1, 3% DMSO
T1 sequence (Q13546 8-327): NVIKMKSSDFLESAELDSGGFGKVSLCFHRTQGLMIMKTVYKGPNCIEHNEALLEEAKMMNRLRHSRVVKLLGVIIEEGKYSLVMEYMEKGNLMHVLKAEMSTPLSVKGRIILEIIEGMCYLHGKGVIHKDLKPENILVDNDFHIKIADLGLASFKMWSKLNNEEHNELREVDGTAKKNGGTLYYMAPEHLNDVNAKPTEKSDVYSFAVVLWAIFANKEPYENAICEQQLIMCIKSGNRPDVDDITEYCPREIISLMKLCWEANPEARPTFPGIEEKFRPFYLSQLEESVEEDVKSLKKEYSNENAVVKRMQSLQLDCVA

GST-RIP1 kinase domain [2] = target: T1, GST-RIP1 kinase domain; assay: FP competition assay with fluorescein-Nec-3; type: binding; conditions: competition with 50 nM 26, 3.4 µM GST-RIP1, 3% DMSO
How it was run: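 Human RIP1 kinase domain (aa 8–327) as a GST fusion, expressed in baculovirus-infected Sf9 cells and purified by glutathione affinity and gel filtration. Tracer (50 nM) preincubated 5 min with 3.4 µM protein. Test compound titrated 0–100 µM at 3% final DMSO, then 10 min incubation. FP read at ex 485/em 535 nm in mP. IC50 from nonlinear variable-slope fit.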

CN1C(=O)C(Cc2c[nH]c3ccccc23)NC1=S (stereo not shown) [Compound 1]
IC50 (GST-RIP1 kinase domain [1]): 9.9 ± 0.6 µM
IC50 (GST-RIP1 kinase domain [2]): 7 ± 0.7 µM

COc1ccc2c(c1)C1=NN(C(C)=O)C(c3ccc(F)cc3)C1CC2 (stereo not shown) [Compound 7]
IC50 (GST-RIP1 kinase domain [1]): 10.7 ± 1.8 µM
IC50 (GST-RIP1 kinase domain [2]): 3.9 ± 0.7 µM
